ChEMBL document CHEMBL5107950, “Structure-based design of haloperidol analogues as inhibitors of acetyltransferase Eis from Mycobacterium tuberculosis to overcome kanamycin resistance” (RSC Med Chem, 2021)
In brackets after ≈: the same amount, converted by molar mass. Activity calls are given as the source filed them. No cut-off for these calls is given here.

What was measured:
[1] = system: Mycobacterium tuberculosis variant bovis; test: Antibacterial activity against Mycobacterium bovis BCG ATCC 35734 assessed as inhibition of bacterial growth incubated upto 3 weeks hrs by resazurin dye based double-dilution method; format: functional; conditions: BCG ATCC 35734, 504 h
How it was run: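 Double-dilution broth MIC. Media: M. smegmatis, Mueller-Hinton; M. abscessus, 7H9 + 0.05% Tween80 + 0.4% glycerol; mc²6230, 7H9 + 0.05% tyloxapol, 0.5% glycerol, 10% OADC, 0.2% casamino acids, 24 µg/mL pantothenate; other mycobacteria, 7H9 + 0.05% Tween80, 0.4% glycerol, 10% ADC. Inoculum from agar set to 0.5 McFarland, then diluted 1:100.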

[2] = system: Mycobacterium tuberculosis variant bovis; test: Synergistic antibacterial activity against Mycobacterium bovis BCG ATCC 35734 in presence of spectinomycin by checkerboard assay; format: functional, organism-based
How it was run: (§1)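 Checkerboard in 96-well plates. Antibiotic two-fold serially diluted along columns, haloperidol derivative two-fold along rows. Bacteria prepared as for the MIC determination. MICs alone and in combination used to calculate FICI. At least duplicate independent trials.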

[3] = system: Mycobacterium tuberculosis variant bovis; test: Antibacterial activity against Mycobacterium bovis BCG ATCC 35734 in presence of clarithromycin by checkerboard assay; format: functional, organism-based; how it was run: as §1
[4] = system: Mycobacterium tuberculosis variant bovis; test: Antibacterial activity against Mycobacterium bovis BCG ATCC 35734 in presence of clofazimine by checkerboard assay; format: functional, organism-based; how it was run: as §1

| SMILES | MIC [1] [µM] | also measured |
| --- | --- | --- |
| O=C(CCCN1CCC(O)CC1)c1ccc(F)cc1 | > 62.5 |  |
| O=C(CCCN1CCC(O)(c2ccc(F)cc2)CC1)c1ccc(Br)cc1 | 62.5 (≈ 26.3 µg/mL) |  |
| CC(=O)CCCN1CCC(O)(c2ccc(Cl)cc2)CC1 | > 62.5 |  |
| O=C(CCCN1CCC(O)(c2ccc(Br)cc2)CC1)c1ccc(F)cc1 [BROMPERIDOL] | 62.5 (≈ 26.3 µg/mL) |  |
| CC(C)c1ccc(C(=O)CCCN2CCC(O)(c3ccc(Cl)cc3)CC2)cc1 | 1 (≈ 0.4 µg/mL) |  |
| CC1CCCCN1CCCOc1ccc(F)cc1 (stereo not drawn) | 3.9 (≈ 0.98 µg/mL) |  |
| Cc1ccc(S(=O)(=O)N2CCC(O)(c3ccc(Cl)cc3)CC2)cc1 | > 62.5 |  |
| Cc1ccc(C(=O)CCCN2CCC(O)(c3ccc(Cl)cc3)CC2)cc1 | 15.6 (≈ 5.8 µg/mL) |  |
| COc1ccc(C(=O)CCCN2CCC(O)(c3ccc(Cl)cc3)CC2)cc1 | > 62.5 |  |
| CC(C)(C)c1ccc(C(=O)CCCN2CCC(O)(c3ccc(Cl)cc3)CC2)cc1 | 3.9 (≈ 1.61 µg/mL) |  |
| O=C(CCCN1CCC(O)(c2ccc(F)cc2)CC1)c1ccc(Cl)cc1 | > 62.5 | Activity [2]: Active; Activity [3]: Active; Activity [4]: Active |
| CCc1ccc(C(=O)CCCN2CCC(O)(c3ccc(Cl)cc3)CC2)cc1 | 2 (≈ 0.772 µg/mL) |  |
| Fc1ccc(OCCCN2CCC(c3ccccc3)CC2)cc1 | > 62.5 |  |
| O=C(CN1CCC(O)(c2ccc(Cl)cc2)CC1)c1ccc(F)cc1 | > 62.5 |  |
| O=C(CCCN1CCC(O)(c2ccc(Cl)cc2)CC1)c1ccc(F)cc1 [HALOPERIDOL] | 62.5 (≈ 23.5 µg/mL) |  |
| COc1ccc(C(=O)CCCN2CCC(O)(c3ccc(Br)cc3)CC2)cc1 | 62.5 (≈ 27 µg/mL) |  |
| O=C(CCCN1CCC(O)(c2ccc(Cl)cc2)CC1)c1ccc(Cl)cc1 [CHLOROHALOPERIDOL] | 62.5 (≈ 24.5 µg/mL) | Activity [2]: Active; Activity [3]: Active; Activity [4]: Active |

| SMILES | MIC [1] [µM] | also measured |
| --- | --- | --- |
| O=C(CCCN1CCCCC1)c1ccc(F)cc1 [PRIMAPERONE] | > 62.5 |  |
| O=C(CCCN1CCC(O)(c2ccc(Br)cc2)CC1)c1ccccc1 | > 62.5 |  |
| O=C(CCCN1CCC(O)(c2ccc(Cl)cc2)CC1)c1ccccc1 | 62.5 (≈ 22.4 µg/mL) |  |
| O=C(CCCN1CCC(O)(c2ccc(Br)cc2)CC1)c1ccc(Cl)cc1 | 15.6 (≈ 6.81 µg/mL) | Activity [2]: Active; Activity [3]: Active; Activity [4]: Active |
| O=C(CCCN1CCC(O)(c2ccccc2)CC1)c1ccc(F)cc1 | > 62.5 |  |
| O=C(CCCN1CCC(c2ccc(Cl)cc2)CC1)c1ccc(F)cc1 | 62.5 (≈ 22.5 µg/mL) |  |
| CC(C)(C)c1ccc(C(=O)CCCN2CCC(O)(c3ccc(Br)cc3)CC2)cc1 | 3.9 (≈ 1.79 µg/mL) |  |
| O=C(CCCN1CC=C(c2ccc(Cl)cc2)CC1)c1ccc(F)cc1 | 15.6 (≈ 5.58 µg/mL) |  |
| CC1CC(C)CN(CCCOc2ccc(F)cc2)C1 (stereo not drawn) | 15.6 (≈ 4.14 µg/mL) |  |
| O=C(CCCN1CCC(O)(c2ccc(Br)cc2)CC1)c1ccc(Br)cc1 | > 62.5 |  |
| O=C(CCCN1CCC(O)(c2ccc(F)cc2)CC1)c1ccc(F)cc1 | > 62.5 |  |
| CC(C)(C)c1ccc(C(=O)CCCN2CCC(O)(c3ccc(F)cc3)CC2)cc1 | 15.6 (≈ 6.2 µg/mL) |  |
| COc1ccc(C(=O)CCCN2CCC(O)(c3ccc(F)cc3)CC2)cc1 | > 62.5 |  |
| NNC(=O)c1ccncc1 [ISONIAZID] | ≤ 1 |  |
| CC1CC(C)CN(CCCC(=O)c2ccc(C(C)(C)C)cc2)C1 (stereo not drawn) | 31.3 (≈ 9.88 µg/mL) |  |
| O=C(CCCN1CCC(O)(c2ccc(F)cc2)CC1)c1ccccc1 | > 62.5 |  |
| O=C(CCCN1CCC(O)(c2ccc(Cl)cc2)CC1)c1ccc(Br)cc1 | > 62.5 |  |
